We go through 1 compound from ChEMBL document CHEMBL1255441, “Pharmacokinetics of cefotaxime and desacetylcefotaxime in infants during extracorporeal membrane oxygenation” (Antimicrob Agents Chemother, 2010).

Format in all cases: ADME, organism-based
What all share (design): dose 50 mg/kg, route intravenous

Data set [1] in a line: Clearance in infant during extracorporeal membrane oxygenation at 50 mg/kg, iv dosed 2 to 3 times per day as bolus dose. The following applies: human, in vivo. In a few lines: (§1)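 Infants on ECMO (n=37; PNA 0.67–199 days; 2.0–6.2 kg). Cefotaxime given as an IV bolus (≤3 min) into the extracorporeal line after the oxygenator. Dosing: 50 mg/kg b.i.d. for PNA <1 week, 50 mg/kg t.i.d. for 1–4 weeks, 37.5 mg/kg q.i.d. for >4 weeks. Routine venous circuit samples (EDTA), including post-decannulation up to 24 h. Cefotaxime and desacetyl metabolite measured by LC-MS (LOQ 0.2 mg/liter). One-compartment NONMEM population model.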

Data set [2] can be described thus: Volume of distribution in infant during extracorporeal membrane oxygenation at 50 mg/kg, iv dosed 2 to 3 times per day as bolus dose. The following applies: human, in vivo. In a few lines:
as §1

Data set [3] concerns Homo sapiens. The data set can be described thus: Clearance in infant during extracorporeal membrane oxygenation assessed as desacetylcefotaxime at 50 mg/kg, iv dosed 2 to 3 times per day as bolus dose. To be noted: in vivo. In a few lines:
as §1

Data set [4] concerns Homo sapiens. The data set can be described thus: Volume of distribution in infant during extracorporeal membrane oxygenation assessed as desacetylcefotaxime at 50 mg/kg, iv dosed 2 to 3 times per day as bolus dose. To be noted: in vivo. In outline:
as §1

Data set [5] is described as follows: Clearance in infant weighing 2 to 6.2 kg weight during extracorporeal membrane oxygenation at 50 mg/kg, iv dosed 2 to 3 times per day as bolus dose. To be noted: human, in vivo. In outline: as §1
Data set [6] in a line: Elimination half life in infant weighing 2 to 6.2 kg weight during extracorporeal membrane oxygenation at 50 mg/kg, iv dosed 2 to 3 times in a day bolus dose. To be noted: human, in vivo, read-out: beta t1/2 (converted). In outline:
as §1

The test system of data set [7] is Homo sapiens. Kind of data set: Elimination half life in infant weighing 2 to 6.2 kg weight during extracorporeal membrane oxygenation assessed as desacetylcefotaxime at 50 mg/kg, iv dosed 2 to 3 times per day as bolus dose. The following applies: in vivo. In outline: as §1
Data set [8] in a line: Clearance in infant weighing 2 to 6.2 kg weight at 50 mg/kg, iv dosed 2 to 3 times per day as bolus dose. To be noted: human, in vivo. In outline: as §1
Data set [9] concerns Homo sapiens. The data set can be described thus: Clearance in infant weighing 2 to 6.2 kg weight assessed as desacetylcefotaxime at 50 mg/kg, iv dosed 2 to 3 times per day as bolus dose. The following applies: in vivo. In a few lines:
as §1

Data set [10] can be described thus: Clearance in infant weighing 2 to 6.2 kg weight after extracorporeal membrane oxygenation at 50 mg/kg, iv dosed 2 to 3 times per day as bolus dose. To be noted: human, in vivo. In a few lines: as §1
Data set [11] deals with Homo sapiens. Kind of data set: Clearance in infant weighing 2 to 6.2 kg weight after extracorporeal membrane oxygenation assessed as desacetylcefotaxime at 50 mg/kg, iv dosed 2 to 3 times per day as bolus dose. The following applies: in vivo. In a few lines: as §1
The nature of data set [12]: Clearance in infant weighing 2 to 6.2 kg weight after extracorporeal membrane oxygenation at 50 mg/kg, iv dosed 2 to 3 times per day as bolus dose measured after 72 hrs. The following applies: human, in vivo. In outline:
as §1

In data set [13] the test system is Homo sapiens. The data set can be described thus: Clearance in infant weighing 2 to 6.2 kg weight after extracorporeal membrane oxygenation assessed as desacetylcefotaxime at 50 mg/kg, iv dosed 2 to 3 times per day as bolus dose measured after 72 hrs. The following applies: in vivo. In a few lines:
as §1

Take `CO/N=C(\C(=O)N[C@@H]1C(=O)N2C(C(=O)O)=C(COC(C)=O)CS[C@H]12)c1csc(N)n1` [CEFOTAXIME]: the clearance (usually the volume of plasma or blood freed of the substance per unit of time) was 6 mL/min in data set [1]; 4.33 mL/min in [5]; 5 mL/min in data set [8]; 3.67 mL/min in [10]; 6.67 mL/min in data set [12]. The Vd (in general, a proportionality between amount in the body and measured concentration, not a real space) worked out at 1.82 L in data set [2] and 11 L with Homo sapiens [4]. Besides, the CL in the data set with Homo sapiens [3] was 1.46 L/h; in the data set on Homo sapiens [9], 1.37 L/h; with Homo sapiens [11] it was 0.18 L/h; in the data set with Homo sapiens [13], 1.38 L/h. In addition, in [6], the half-life is 1.6 h. Further, the “beta t1/2” value in the data set with Homo sapiens [7] is 0.8 h.
